From ChEMBL document CHEMBL1147403, “MexAB-OprM specific efflux pump inhibitors in Pseudomonas aeruginosa. Part 3: Optimization of potency in the pyridopyrimidine series through the application of a pharmacophore model” (2004) come the findings set out here.

Holding throughout (format): functional
Assay [1] deals with Pseudomonas aeruginosa. Briefly: Intrinsic antibacterial activity against Pseudomonas aeruginosa. A digest of the protocol:
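Tested alone for antibacterial activity against P. aeruginosa PAM1723, a strain that overexpresses the MexAB-OprM pump and has MexCD-OprJ and MexEF-OprN genetically disrupted; MIC in µg/mL.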

The test system of assay [2] is Pseudomonas aeruginosa. The assay is described as follows: Minimum inhibitory concentration Pseudomonas aeruginosa in presence of LVFX substrate, (100% growth inhibition). Summed up:
(§1)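 Potentiation of levofloxacin (LVFX), a MexAB-OprM substrate, against P. aeruginosa PAM1723 (MexAB-OprM overexpressed; MexCD-OprJ and MexEF-OprN genetically disrupted). Value is the inhibitor concentration (µg/mL) giving 4-fold (MPC4) or 8-fold (MPC8) potentiation.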

For assay [3], the system named is Pseudomonas aeruginosa. The assay is described as follows: Minimum inhibitory concentration against Pseudomonas aeruginosa in presence of LVFX substrate, (100% growth inhibition). A digest of the protocol:
as §1

Assay [4] concerns Pseudomonas aeruginosa. The assay is described as follows: Minimum inhibitory concentration against Pseudomonas aeruginosa in presence of aztreonam substrate and with 0.125% human serum albumin, (100% growth inhibition). Summed up:
(§2)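 Potentiation of aztreonam, a MexAB-OprM substrate, against P. aeruginosa PAM1723 (MexAB-OprM overexpressed; MexCD-OprJ and MexEF-OprN genetically disrupted). Run without HSA and with 0.125% human serum albumin. Value is the inhibitor concentration (µg/mL) giving 8-fold potentiation (MPC8).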

Assay [5] relates to Pseudomonas aeruginosa. The assay is described as follows: Minimum inhibitory concentration against Pseudomonas aeruginosa in presence of aztreonam substrate and with out human serum albumin, (100% growth inhibition). Summed up:
as §2

Assay [6] is filed under the species Rattus norvegicus. The assay is described as follows: Serum protein binding of compound was evaluated using rat serum.

A word on the MIC: it is the smallest concentration in the dilution series that meets the test's criterion for growth inhibition. High values mean weaker potency, low ones greater potency. `CC(C)c1csc(CCc2ccn3c(=O)c(C#CC(=O)O)c(N4CCOCC4)nc3c2)n1` yielded an MIC in assay [1] of more than 320 µg/mL. The MPC4 in assay [2] was 2 µg/mL. The MPC8 in assay [3] was 16 µg/mL; in assay [4], 16 µg/mL; in assay [5], 8 µg/mL.

Turning to `CC(C)c1csc(CCc2ccn3c(=O)c(/C=C/C(=O)O)c(N4CCC(N(C)C)CC4)nc3c2)n1`, the MIC in assay [1] was more than 320 µg/mL. For the same molecule, in assay [2], the MPC4 stood at 32 µg/mL. Besides, the MPC8 in assay [3] was more than 128 µg/mL; in assay [4], 128 µg/mL; in assay [5] it was 128 µg/mL.

For `CC(C)c1csc(CCc2ccn3c(=O)c(/C=C/C(=O)O)c(N[C@H]4CC[C@H](O)CC4)nc3c2)n1`, the MIC in assay [1] is more than 320 µg/mL. Moreover, the MPC4 in assay [2] was determined as 16 µg/mL. For the same molecule, the MPC8 in assay [3], in assay [4] and in assay [5] was more than 64 µg/mL throughout.

In the case of `CC(C)c1csc(CCc2ccn3c(=O)c(/C=C/C(=O)O)c(NCCc4ccncc4)nc3c2)n1`, in assay [1], the MIC is more than 320 µg/mL. The MPC4 in assay [2] stood at 8 µg/mL. Further, the values for the MPC8 in assay [3], in assay [4] and in assay [5] were 64 µg/mL, 32 µg/mL and 16 µg/mL, respectively.

With `CC(C)c1csc(CCc2ccn3c(=O)c(/C=C/C(=O)O)c(N4CCC(OC(N)=O)CC4)nc3c2)n1`, the minimum inhibitory concentration (MIC) in assay [1] was more than 320 µg/mL. The MPC4 in assay [2] stood at 2 µg/mL. Besides, the MPC8 in assay [3], in assay [4] and in assay [5] was 16 µg/mL each time.

For `CC(C)c1csc(/C=C/c2cccc(NC(=O)Cc3ccccc3C(=O)O)c2)n1`, in assay [1], the MIC was more than 320 µg/mL. Further, the MPC4 in assay [2] came to 1 µg/mL. Besides, the MPC8 in assay [3] amounted to 2 µg/mL; in assay [4], 16 µg/mL; in assay [5], 2 µg/mL. The Binding in assay [6] is on record as more than 98%.

`CC(C)c1csc(CCc2ccn3c(=O)c(-c4nnn[nH]4)cnc3c2)n1` had an MIC in assay [1] of more than 320 µg/mL. Further, in assay [2], the MPC4 was more than 16 µg/mL. In addition, the MPC8 in assay [3] was more than 16 µg/mL; in assay [4], 16 µg/mL; in assay [5], 16 µg/mL. The Binding in assay [6] was found to be 81.5%.

Molecule `CC(C)c1csc(CCc2ccn3c(=O)c(/C=C/C(=O)O)c(N4CCCC4)nc3c2)n1` gave an MIC in assay [1] of more than 320 µg/mL. Further, in assay [2], the MPC4 was 2 µg/mL. In addition, the MPC8 in assay [3], in assay [4] and in assay [5] was 8 µg/mL each time.

`CC(C)c1csc(CCc2ccn3c(=O)c(/C=C/C(=O)O)c(N4CCCC(O)C4)nc3c2)n1` (configuration not stated) showed a minimal inhibitory concentration (MIC) in assay [1] of more than 320 µg/mL. Moreover, the MPC4 in assay [2] was 0.5 µg/mL. Besides, the MPC8 in assay [3] was determined as 8 µg/mL; in assay [4], 16 µg/mL; in assay [5], 8 µg/mL. Also, the Binding in assay [6] is 82.1%.

For `CC(C)c1csc(CCc2ccn3c(=O)c(/C=C/C(=O)O)c(N4CC[C@@H](N(C)C)C4)nc3c2)n1`, in assay [1], the minimal inhibitory concentration (MIC) was more than 320 µg/mL. Also, the MPC4 in assay [2] amounted to 8 µg/mL. Moreover, the MPC8 in assay [3] was 128 µg/mL; in assay [4], 64 µg/mL; in assay [5], 128 µg/mL. Further, in assay [6], the Binding is given as 69.3%.

Molecule `CC(C)c1csc(CCc2ccn3c(=O)c(/C=C/C(=O)O)c(N4CCCN(C)CC4)nc3c2)n1` returned a minimum inhibitory concentration (MIC) in assay [1] of more than 320 µg/mL. Also, in assay [2], the MPC4 came out at 8 µg/mL. Besides, the MPC8 in assay [3], in assay [4] and in assay [5] was 128 µg/mL throughout.

Molecule `CC(C)c1csc(CCc2ccn3c(=O)c(/C=C/C(=O)O)c(N4CCC(O)C4)nc3c2)n1` (configuration not stated) displayed an MIC in assay [1] of more than 320 µg/mL. Besides, in assay [2], the MPC4 was found to be 4 µg/mL. Besides, the MPC8 in assay [3], in assay [4] and in assay [5] was 32 µg/mL in each case.

Take `CC(C)c1csc(CCc2ccn3c(=O)c(/C=C/C(=O)O)c(N4CCC(O)CC4)nc3c2)n1`: the MIC in assay [1] was more than 320 µg/mL. For the same molecule, in assay [2], the MPC4 is 1 µg/mL. Moreover, the MPC8 in assay [3] was 8 µg/mL; in assay [4], 16 µg/mL; in assay [5], 16 µg/mL.

As to `CC(C)c1csc(CCc2ccn3c(=O)c(/C=C/C(=O)O)c(N4CCCC(OC(N)=O)C4)nc3c2)n1` (configuration not stated), in assay [1], the MIC is more than 320 µg/mL. The MPC4 in assay [2] was determined as 1 µg/mL. For the same molecule, the figures for the MPC8 in assay [3], in assay [4] and in assay [5] were 8 µg/mL, 16 µg/mL and 32 µg/mL, respectively. Further, in assay [6], the Binding is 91.2%.

As for `CC(C)Nc1nc2cc(CCc3nc(C(C)C)cs3)ccn2c(=O)c1/C=C/C(=O)O`, the minimum inhibitory concentration (MIC) in assay [1] is more than 320 µg/mL. The MPC4 in assay [2] was determined as 8 µg/mL. Further, the MPC8 in assay [3], in assay [4] and in assay [5] was 64 µg/mL in each case. This molecule also showed a Binding in assay [6] of 82.1%.

For `CC(C)c1csc(CCc2ccn3c(=O)c(/C=C/C(=O)O)c(N4CCN(C)CC4)nc3c2)n1`, the MIC in assay [1] is more than 320 µg/mL. Further, the MPC4 in assay [2] amounted to 8 µg/mL. Further, the MPC8 amounted to 32 µg/mL in assay [3], 32 µg/mL in assay [4] and 16 µg/mL in assay [5]. This molecule also yielded a Binding in assay [6] of 67.8%.

In assay [1], `CC(C)c1csc(CCc2ccn3c(=O)c(/C=C/C(=O)O)c(N[C@H](CO)[C@@H](O)c4ccccc4)nc3c2)n1` (single isomer, unassigned) returned a minimum inhibitory concentration (MIC) of more than 320 µg/mL. In assay [2], the MPC4 came out at 8 µg/mL. The MPC8 in assay [3], in assay [4] and in assay [5] was 64 µg/mL throughout.

Consider `CCCC(CC)Nc1nc2cc(CCc3nc(C(C)C)cs3)ccn2c(=O)c1/C=C/C(=O)O` (configuration not stated), for which the minimum inhibitory concentration (MIC) in assay [1] was more than 320 µg/mL. The MPC4 in assay [2] was 2 µg/mL. For the same molecule, the results for the MPC8 in assay [3], in assay [4] and in assay [5] were 16 µg/mL, 32 µg/mL and 32 µg/mL, respectively.

The molecule `CC(C)c1csc(CCc2ccn3c(=O)c(CCC(=O)O)c(N4CCCC(O)C4)nc3c2)n1` (configuration not stated) had a minimum inhibitory concentration (MIC) in assay [1] of more than 320 µg/mL. In addition, in assay [2], the MPC4 stood at 32 µg/mL. Moreover, the MPC8 in assay [3] and in assay [5] was more than 128 µg/mL in each case.

In assay [1], `CC(C)c1csc(CCc2ccn3c(=O)c(/C=C/C(=O)O)c(N4CCCCC4)nc3c2)n1` registered an MIC of more than 320 µg/mL. Moreover, the MPC4 in assay [2] was determined as 0.5 µg/mL. Further, the values for the MPC8 in assay [3], in assay [4] and in assay [5] were 4 µg/mL, 8 µg/mL and 4 µg/mL, respectively.

For `CC(C)c1csc(CCc2ccn3c(=O)c(/C=C/C(=O)O)c(N4CCOCC4)nc3c2)n1`, the minimal inhibitory concentration (MIC) in assay [1] is more than 320 µg/mL. The MPC4 in assay [2] came out at 2 µg/mL. Also, the MPC8 in assay [3] amounted to 16 µg/mL; in assay [4], 32 µg/mL; in assay [5], 16 µg/mL. In assay [6], this molecule displayed a Binding of 92%.

In turn, `CCCNc1nc2cc(CCc3nc(C(C)C)cs3)ccn2c(=O)c1/C=C/C(=O)O` returned an MIC in assay [1] of more than 320 µg/mL. Besides, the MPC4 in assay [2] was determined as 8 µg/mL. Besides, the MPC8 is more than 32 µg/mL in assay [3], 32 µg/mL in assay [4] and more than 32 µg/mL in assay [5].

As for `CC(C)c1csc(CCc2ccn3c(=O)c(/C=C/c4nn[nH]n4)c(N4CCCC(O)C4)nc3c2)n1` (configuration not stated), the MIC in assay [1] is more than 320 µg/mL. In addition, the MPC4 in assay [2] turned out to be 0.5 µg/mL. Moreover, the MPC8 in assay [3], in assay [4] and in assay [5] was 4 µg/mL throughout.

As to `CC(C)c1csc(CCc2ccn3c(=O)c(/C=C/C(=O)O)c(NCc4ccccn4)nc3c2)n1`, in assay [1], the MIC was more than 320 µg/mL. Besides, the MPC4 in assay [2] worked out at 16 µg/mL. Also, the MPC8 in assay [3] is 128 µg/mL; in assay [4] it was 32 µg/mL; in assay [5], 32 µg/mL.

For the molecule `CC(C)c1csc(CCc2ccn3c(=O)c(/C=C/C(=O)O)c(N4CCC(CO)CC4)nc3c2)n1`, the minimum inhibitory concentration (MIC) in assay [1] is more than 320 µg/mL. Besides, the MPC4 in assay [2] came to 1 µg/mL. The MPC8 in assay [3] came out at 8 µg/mL; in assay [4] it was 16 µg/mL; in assay [5], 16 µg/mL.

`CC(C)c1csc(CCc2ccn3c(=O)c(/C=C/C(=O)O)c(NCC4CCCCC4)nc3c2)n1` showed a minimal inhibitory concentration (MIC) in assay [1] of more than 320 µg/mL. The MPC4 in assay [2] turned out to be 8 µg/mL. The MPC8 in assay [3], in assay [4] and in assay [5] was more than 64 µg/mL in each case.

As to `CC(C)c1csc(CCc2ccn3c(=O)c(/C=C/C(=O)O)c(N4CCCCC4CO)nc3c2)n1` (configuration not stated), the MIC in assay [1] is more than 320 µg/mL. Also, in assay [2], the MPC4 was determined as 8 µg/mL. Further, the MPC8 in assay [3], in assay [4] and in assay [5] was 64 µg/mL each time.

For `CCC(CC)Nc1nc2cc(CCc3nc(C(C)C)cs3)ccn2c(=O)c1/C=C/C(=O)O`, in assay [1], the minimum inhibitory concentration (MIC) was more than 320 µg/mL. For the same molecule, the MPC4 in assay [2] is 32 µg/mL. The MPC8 in assay [3] is more than 128 µg/mL; in assay [4] it was 128 µg/mL; in assay [5] it was 128 µg/mL.

In turn, `CC(C)c1csc(CCc2ccn3c(=O)c(/C=C/C(=O)O)c(N4CCCC(N(C)C)C4)nc3c2)n1` (configuration not stated) came in with a minimum inhibitory concentration (MIC) in assay [1] of more than 320 µg/mL. For the same molecule, the MPC4 in assay [2] was found to be 8 µg/mL. The MPC8 in assay [3] was 128 µg/mL; in assay [4], 128 µg/mL; in assay [5], more than 128 µg/mL.
